According to article PMC6528680 (Journal of natural products, 2019):
Like-named read-outs stand apart in the source and are kept apart here.

How the values were obtained:
rh-HPSE = target: T1, rh-HPSE (Homo sapiens, UniProt Q9Y251); assay: Deconjugation of curcumin-glucuronide by recombinant enzyme; assay type: biochemical; conditions: 5 μg/mL (100 nM) enzyme, 459 nM substrate, 24 h, 37°C, pH 5
T1 sequence (Q9Y251 158-543 limits assumed): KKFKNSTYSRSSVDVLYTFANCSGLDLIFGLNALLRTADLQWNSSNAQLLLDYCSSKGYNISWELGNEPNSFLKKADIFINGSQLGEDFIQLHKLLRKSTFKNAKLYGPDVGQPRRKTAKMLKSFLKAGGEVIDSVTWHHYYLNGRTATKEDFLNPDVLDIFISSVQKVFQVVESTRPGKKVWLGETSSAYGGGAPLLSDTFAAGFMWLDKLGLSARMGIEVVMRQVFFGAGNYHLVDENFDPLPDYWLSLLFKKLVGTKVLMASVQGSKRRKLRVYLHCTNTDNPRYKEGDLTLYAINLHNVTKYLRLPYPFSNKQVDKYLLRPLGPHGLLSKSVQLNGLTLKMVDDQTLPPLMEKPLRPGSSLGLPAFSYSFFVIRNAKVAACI
T1 sequence (Q9Y251 36-109 limits assumed): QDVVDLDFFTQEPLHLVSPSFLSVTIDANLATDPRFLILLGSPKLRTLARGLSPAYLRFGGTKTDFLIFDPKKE
Procedure, shortened: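 Recombinant human enzyme was incubated with synthesized glucuronide substrate in an enzyme-optimized pH 5 buffer for 24 h at 37°C. Activity was taken from quantitation of the remaining glucuronide substrate and the released aglycone product. n=3–6 per group.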

GUSB [1] = target: T2, GUSB (Mus musculus, UniProt P12265); assay type: biochemical, C57BL/6J mice; conditions: 0.5 μM curcumin-glucuronide added ex vivo, sodium acetate buffer 50 mM pH 5, 2 h
T2 sequence (P12265 23-648): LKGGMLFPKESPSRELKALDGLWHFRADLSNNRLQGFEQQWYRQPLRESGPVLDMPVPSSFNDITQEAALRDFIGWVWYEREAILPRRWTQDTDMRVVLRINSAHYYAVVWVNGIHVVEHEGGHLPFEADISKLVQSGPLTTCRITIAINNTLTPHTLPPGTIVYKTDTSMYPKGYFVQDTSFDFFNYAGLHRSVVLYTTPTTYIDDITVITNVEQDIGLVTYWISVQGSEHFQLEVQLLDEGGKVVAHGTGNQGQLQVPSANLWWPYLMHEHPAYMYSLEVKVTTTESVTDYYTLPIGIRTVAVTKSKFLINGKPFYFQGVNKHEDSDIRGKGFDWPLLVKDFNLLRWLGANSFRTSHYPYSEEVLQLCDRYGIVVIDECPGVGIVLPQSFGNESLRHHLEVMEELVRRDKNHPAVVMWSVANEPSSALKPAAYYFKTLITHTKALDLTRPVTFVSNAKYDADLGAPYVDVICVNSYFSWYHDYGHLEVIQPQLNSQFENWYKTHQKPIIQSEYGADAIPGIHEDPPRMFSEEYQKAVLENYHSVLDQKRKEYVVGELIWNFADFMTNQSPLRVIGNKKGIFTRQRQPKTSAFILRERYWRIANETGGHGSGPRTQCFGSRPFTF

[2] = tested on: RANKL-stimulated osteoclast formation in RAW 264.7 cells; assay: RANKL-stimulated osteoclastogenesis assay; assay type: cell-based, murine; conditions: even at 10-fold higher doses than the curcumin IC50
Procedure, shortened: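 RAW 264.7 cells were seeded at 5×10^3/well in DMEM with 10% FBS and 1% pen/strep and left to adhere overnight at 37°C, 5% CO2. They were pretreated 4 h with the test compound, then stimulated with recombinant mouse RANKL (50 ng/mL final) for 72 h at 37°C. TRAP-positive multinucleated osteoclasts were counted. n=4/group, mean ± SEM.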

[3] = assay type: in vivo, mice (C57BL/6J, C3H/HeJ); conditions: mouse, po, 500 mg/kg
Procedure, shortened: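 Oral gavage of 500 mg/kg in DMSO to C57BL/6J and C3H/HeJ mice (n=3–4/group), with sampling at 30 min under isoflurane. Marrow pellets were suspended in 50 mM sodium acetate pH 5 for 2 h on ice and centrifuged. Serum was acidified to pH 5 with HCl before HLB extraction and LC/MS. Marrow concentrations were corrected to pellet volume, assuming density 1.06 g/ml. Mean ± SEM.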

[4] = assay type: in vivo, mice (C57BL/6J, C3H/HeJ, mps/mps); conditions: for concentration at 20 min: mouse, ip, 100 mg/kg
Procedure, shortened: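 Test compound dosed IP at 100 mg/kg in DMSO to 15-week female BL/6J, female HeJ and male mps/mps mice (n=3–5/group). Blood and marrow were taken under isoflurane at 20 min. Marrow pellets were resuspended in 50 mM sodium acetate pH 5 and held 2 h on ice, then supernatants were kept. Serum was acidified to pH 5, and aglycone and glucuronide were measured by HLB solid-phase extraction and LC/MS. Mean ± SEM.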

GUSB [5] = target: T2, GUSB; assay type: biochemical, C57BL/6NJ mice; conditions: 10 μM added in vitro, 2 h, 37°C, physiologic pH

- Deconjugation by soluble GUSB activity in cell-free marrow fractions (GUSB [1]): sufficient to deconjugate
- concentration at 30 min ([3]; C57BL/6J, bone marrow suspension): 0.36 µM
- concentration at 30 min ([3]; C57BL/6J, serum): 82.7 µM
- concentration at 30 min ([3]; male, C3H/HeJ, bone marrow suspension): 1.19 µM
- concentration at 30 min ([3]; male, C3H/HeJ, serum): 80 µM
- concentration at 20 min ([4]; female, C3H/HeJ, bone marrow suspension): 2.7 µM
- concentration at 20 min ([4]; female, C3H/HeJ, serum): 92.1 µM
- concentration at 20 min ([4]; female, C57BL/6J, bone marrow suspension): 1.3 µM
- concentration at 20 min ([4]; female, C57BL/6J, serum): 92.7 µM
- concentration at 20 min ([4]; male, mps/mps, serum): 151 µM
- Increase of bone marrow curcumin-glucuronide concentrations vs BL/6J ([4]; mps/mps mice, IP curcumin): 4 fold
- Deconjugation in conditioned media from bone marrow cells (GUSB [5]): forming detectable aglycone curcumin
Structure (SMILES): COc1cc(/C=C/C(=O)CC(=O)/C=C/c2ccc(O[C@@H]3O[C@H](C(=O)O)[C@@H](O)[C@H](O)[C@H]3O)c(OC)c2)ccc1O [curcumin-glucuronide]
- Ability of HPSE to deconjugate curcumin glucuronide (rh-HPSE): only GUSB and KL were able to deconjugate
- Effect on RANKL-stimulated osteoclast formation [2]: without effect
